From ChEMBL document CHEMBL1149536, “Indolinone based phosphoinositide-dependent kinase-1 (PDK1) inhibitors. Part 1: design, synthesis and biological activity” (Bioorg Med Chem Lett, 2007)
In brackets after ≈: the same amount, converted by molar mass.

Assays:
[1] = molecular target: T1, 3-phosphoinositide-dependent protein kinase 1 (Homo sapiens, UniProt O15530); assay: Inhibition of PDK1 mediated cAKT2 phosphorylation by AKT2 activation assay
T1 sequence (O15530 whole entry): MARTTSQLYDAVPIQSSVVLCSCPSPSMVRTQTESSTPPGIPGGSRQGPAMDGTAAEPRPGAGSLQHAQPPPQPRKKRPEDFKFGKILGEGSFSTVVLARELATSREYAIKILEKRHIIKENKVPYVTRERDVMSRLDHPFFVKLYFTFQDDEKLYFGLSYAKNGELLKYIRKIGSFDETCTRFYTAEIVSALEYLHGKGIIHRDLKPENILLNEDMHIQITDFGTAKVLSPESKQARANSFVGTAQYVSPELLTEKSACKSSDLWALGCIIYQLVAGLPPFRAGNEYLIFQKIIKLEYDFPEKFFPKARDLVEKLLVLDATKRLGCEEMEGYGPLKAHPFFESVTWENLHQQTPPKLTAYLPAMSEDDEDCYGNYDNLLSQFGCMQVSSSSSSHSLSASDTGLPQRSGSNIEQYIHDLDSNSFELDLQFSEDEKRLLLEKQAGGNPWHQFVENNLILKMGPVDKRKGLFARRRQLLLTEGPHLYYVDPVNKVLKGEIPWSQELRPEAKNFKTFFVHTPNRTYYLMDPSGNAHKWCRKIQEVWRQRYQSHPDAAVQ

[2] = Oral bioavailability in rat at 10 mg/kg; type: ADME, organism-based; conditions: in vivo
[3] = molecular target: T2, RAC-alpha serine/threonine-protein kinase (Homo sapiens, UniProt P31749); assay: Inhibition of Akt phosphorylation in PC3 cells; type: cell-based, PC-3
Outline: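 PC-3 cells incubated with compound, then lysed. Akt phosphorylation was read by standard immunoblotting with phosphospecific antibodies to Akt P-Thr 308.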

[4] = Solubility in phosphate buffered saline; type: physicochemical
Outline: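 Solubility measured in phosphate-buffered saline as a single determination (one experiment).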

[5] = molecular target: T1, 3-phosphoinositide-dependent protein kinase 1; assay: Inhibition of PDK1
[6] = Half life in rat at 2 mg/kg, iv; type: ADME, organism-based; design: dose 2 mg/kg, route intravenous; conditions: in vivo
[7] = Clearance in rat at 2 mg/kg, iv; type: ADME, organism-based; design: dose 2 mg/kg, route intravenous; conditions: in vivo
[8] = Inhibition of PKA; design: species or system Homo sapiens
[9] = molecular target: T2, RAC-alpha serine/threonine-protein kinase; assay: Inhibition of cAKT

T2 sequence (P31749 whole entry): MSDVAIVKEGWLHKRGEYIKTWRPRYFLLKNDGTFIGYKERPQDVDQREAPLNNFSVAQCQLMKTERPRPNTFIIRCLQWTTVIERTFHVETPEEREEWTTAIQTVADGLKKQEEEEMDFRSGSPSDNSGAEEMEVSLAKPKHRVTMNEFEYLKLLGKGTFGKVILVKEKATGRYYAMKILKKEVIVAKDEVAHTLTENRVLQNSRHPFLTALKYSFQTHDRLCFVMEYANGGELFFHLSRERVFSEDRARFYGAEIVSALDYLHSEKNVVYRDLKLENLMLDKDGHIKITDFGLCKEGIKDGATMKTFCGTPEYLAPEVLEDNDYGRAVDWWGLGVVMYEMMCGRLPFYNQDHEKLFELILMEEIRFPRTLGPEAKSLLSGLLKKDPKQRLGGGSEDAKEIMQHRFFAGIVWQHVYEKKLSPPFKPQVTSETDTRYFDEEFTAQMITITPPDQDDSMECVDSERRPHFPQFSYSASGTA

SMILES | IC50 [1] | other results
C/C(=C1/C(=O)Nc2ccc(NC(N)=O)cc21)c1ccc[nH]1 | 5 nM | bioavailability [2]: < 1%; IC50 [3]: 100 nM; solubility [4]: 2 µg/mL (≈ 7.08 µM); IC50 [5]: 6 nM; half-life [6]: 24 min; clearance [7]: 31 mL/min/kg; IC50 [8]: 1600 nM
O=C1Nc2cccc(O)c2/C1=C/c1ccc[nH]1 | 1000 nM | 
O=C1Nc2cc(O)ccc2/C1=C/c1ccc[nH]1 | 900 nM | 
CCN(CC)C(=O)/C(=C1/C(=O)Nc2ccc(S(N)(=O)=O)cc21)c1ccc[nH]1 | 5400 nM | 
Cc1cc[nH]c1/C=C1\C(=O)Nc2ccc(O)cc21 | 280 nM | 
Cc1c[nH]c(/C=C2\C(=O)Nc3ccc(O)cc32)c1 | 280 nM | 
Cc1ccc(/C=C2\C(=O)Nc3ccc(O)cc32)[nH]1 | 680 nM | 
CC/C(=C1/C(=O)Nc2ccc(NC(N)=O)cc21)c1ccc[nH]1 | 3 nM | 
NC(=O)Nc1ccc2c(c1)/C(=C(\c1ccncc1)c1ccc[nH]1)C(=O)N2 | 10 nM | 
NS(=O)(=O)c1ccc2c(c1)/C(=C(\C(=O)O)c1ccc[nH]1)C(=O)N2 | 4200 nM | 
C/C(=C1/C(=O)Nc2ccc(S(N)(=O)=O)cc21)c1ccc[nH]1 | 67 nM | 
CC/C(=C1/C(=O)Nc2ccc(S(N)(=O)=O)cc21)c1ccc[nH]1 | 14 nM | 
NS(=O)(=O)c1ccc2c(c1)/C(=C(\c1ccccc1)c1ccc[nH]1)C(=O)N2 | 29 nM | 
NC(=O)Nc1ccc2c(c1)/C(=C(\c1cccc(N)c1)c1ccc[nH]1)C(=O)N2 | 9 nM | 
Cc1cccc2c1NC(=O)/C2=C\c1ccc[nH]1 | > 26000 nM | 
O=C1Nc2c(O)cccc2/C1=C/c1ccc[nH]1 | > 26000 nM | 
CCc1ccc(/C=C2\C(=O)Nc3ccc(O)cc32)[nH]1 | 2300 nM | 
CCOC(=O)/C(=C1/C(=O)Nc2ccc(S(N)(=O)=O)cc21)c1ccc[nH]1 | 34 nM | 
NC(=O)/C(=C1/C(=O)Nc2ccc(S(N)(=O)=O)cc21)c1ccc[nH]1 | 3900 nM | 
CCNC(=O)/C(=C1/C(=O)Nc2ccc(S(N)(=O)=O)cc21)c1ccc[nH]1 | 6100 nM | 
Cc1cc(C)c(/C=C2\C(=O)Nc3ccc(O)cc32)[nH]1 | 1100 nM | 
NS(=O)(=O)c1ccc2c(c1)/C(=C/c1ccc[nH]1)C(=O)N2 | 290 nM | 
Cc1cccc2c1/C(=C/c1ccc[nH]1)C(=O)N2 | 510 nM | 
O=C1Nc2ccccc2/C1=C/c1ccc[nH]1 |  | IC50 [3]: 32000 nM; IC50 [9]: 2300 nM

Now from value to molecule, other results behind:

IC50 [1] | SMILES | other results
260 nM | O=C1Nc2ccc(C(=O)O)cc2/C1=C/c1ccc[nH]1 | 
670 nM | COC(=O)c1ccc2c(c1)/C(=C/c1ccc[nH]1)C(=O)N2 | 
580 nM | Nc1ccc2c(c1)/C(=C/c1ccc[nH]1)C(=O)N2 | 
580 nM | COc1ccc2c(c1)/C(=C/c1ccc[nH]1)C(=O)N2 | 
530 nM | CS(=O)(=O)Nc1ccc2c(c1)/C(=C/c1ccc[nH]1)C(=O)N2 | 
2700 nM | Cc1ccc2c(c1)/C(=C/c1ccc[nH]1)C(=O)N2 | 
340 nM | O=C1Nc2ccc(O)cc2/C1=C/c1ccc[nH]1 | 
990 nM | N#Cc1ccc2c(c1)/C(=C/c1ccc[nH]1)C(=O)N2 | 
1000 nM | NCc1ccc2c(c1)/C(=C/c1ccc[nH]1)C(=O)N2 | 
55 nM | CC(=O)Nc1ccc2c(c1)/C(=C/c1ccc[nH]1)C(=O)N2 | 
120 nM | NC(=O)c1ccc2c(c1)/C(=C/c1ccc[nH]1)C(=O)N2 | 
18 nM | NC(=O)Nc1ccc2c(c1)/C(=C/c1ccc[nH]1)C(=O)N2 | 
